Experimental data of several laboratories.
Compare with care: the assays were run in different laboratories.
Target: Citron Rho-interacting kinase (CIT, Homo sapiens, UniProt O14578)

The remaining binding of `C[C@H]1CCN(c2nccc(-c3cnn4ncccc34)n2)C1` is reported as 69% (binding; 1 µM).
The remaining binding of `CNC(=O)c1ccc(Nc2ncc(C(F)(F)F)c(NCc3nccnc3N(C)S(C)(=O)=O)n2)cc1` is reported as 68% (cell-free assay, competition with immobilised ligand; 0.1 µM).
`O=C(c1ccc(Nc2ncc(Cl)c(-c3ccc(Cl)s3)n2)cc1)N1CCC(N2CCCC2)CC1` gave a remaining binding of 30% (binding, competition with immobilised ligand; 1 µM).
With `COc1ccnn2ncc(-c3ccnc(N(C)C)n3)c12` the remaining binding was 95% (binding; 1 µM).
With `CNC(=O)[C@@H]1CC[C@@H](n2c(-c3ccc4cnccc4c3)nc3ccc(C(=O)NCc4cccc(C(N)=O)c4)cc32)C1` the remaining binding was 100% (binding, competition with immobilised ligand; 1 µM).
The remaining binding of `F[C@@H]1CCN(c2nccc(-c3cnn4ncccc34)n2)C1` is reported as 75% (binding; 1 µM).
The remaining binding of `COc1ncc2cc3ccccc3nc2c1C#N` is reported as 40% (cell-free assay, competition with immobilised ligand; 5 µM).
`CC(=O)c1c(NS(C)(=O)=O)c2cc(-c3ccc(Cl)cc3)c(-c3ccc(Cl)cc3Cl)nc2n(C)c1=O` has a remaining binding of 96% (cell-free assay, competition with immobilised ligand; 1 µM).
`CN(C)c1nccc(-c2cnn3ncccc23)n1` gave a remaining binding of 86% (binding; 1 µM).
The remaining binding of `O=C(NCCCN1CCOCC1)c1ccc(Nc2ncc(Cl)c(-c3ccc(Cl)s3)n2)cc1` is reported as 63% (binding, competition with immobilised ligand; 1 µM).
`O=c1nc(-c2ccccn2)sc2ccccc12` has a remaining binding of 100% (binding, competition with immobilised ligand; 1 µM).
For `Cc1cnn2ncc(-c3ccnc(N(C)C)n3)c2c1`, the remaining binding was 82% (binding; 1 µM).
`C[C@@H](c1cccc(C#N)c1)n1cc(Cl)cc(C(N)=O)c1=N` has a remaining binding of 100% (cell-free assay, competition with immobilised ligand; 1 µM).
`O=C(c1ccc(Nc2ncc(Cl)c(-c3cc4ccccc4s3)n2)cc1)N1CCC(N2CCCC2)CC1` gave a remaining binding of 30% (binding, competition with immobilised ligand; 1 µM).
The remaining binding of `O=C(NCC1CCOCC1)c1n[nH]cc1NC(=O)c1c(F)cccc1F` is reported as 100% (binding, competition with immobilised ligand; 1 µM).
`c1ccc(N2CCN(Cc3nc4ccccc4[nH]3)CC2)nc1` gave a remaining binding of 88% (binding, competition with immobilised ligand; 1 µM).
With `c1cncc(-c2cccc(Nc3nccc(NC4CCCCC4)n3)c2)c1` the remaining binding was 42% (binding, competition with immobilised ligand; 10 µM).
For `N[C@H]1CCN(c2nccc(-c3cnn4ncccc34)n2)C1`, the remaining binding was 100% (binding; 1 µM).
For `CS(=O)(=O)N1CCCC(NC(=O)[C@H](CCC2CCCCC2)NC(=O)c2ccc(CNC(=O)c3cnc4ccccn34)cc2)C1` (stereo partly shown), the remaining binding was 100% (cell-free assay, competition with immobilised ligand; 0.1 µM).
